Calls of active or inactive are those of the source. The calls are words filed in the database; no cut-off is given here.
Assays:
Type in all cases: cell-based
[1] = target: Nuclear receptor subfamily 4 group A member 2 (Homo sapiens) (UniProt P43354); assay: Modulation of full length human Nurr1 expressed in SKNBE(2) cells co-transfected with RXRalpha and luciferase reporter plasmid harboring NBRE response element assessed as increase in luciferase activity incubated for 18 hrs by luciferase reporter gene assay; conditions: SKNBE2, filed as modulator, dose 0.01-1 µM
Method in brief: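 SK-N-BE(2)-C cells were kept in 1:1 EMEM/F12 with 10% FBS at 37°C and 5% CO2. They were cotransfected with full-length Nurr1 (1 μg), full-length RXRα (1 μg) and 3xNBRE- or 3xNurRE-luc reporter (6 μg) for 18 h, replated at 10,000 cells/well for 4 h, and then treated with ligand or vehicle in quadruplicate for 18 h. The readout was luciferase luminescence as fold over vehicle, reported as mean ± s.e.m. (n=4) from 2 independent experiments, one-way ANOVA.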

HEK-293T [2] = assay: Cytotoxicity in human HEK293T cells assessed as reduction in cell viability at 0.01 to 1 uM incubated for 18 hrs by Cell Titer-Glo assay; conditions: dose 0.01-1 µM
Method in brief: (§1)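 Cells seeded at 1.5 million per 10-cm dish. Next day they were replated at 10,000 cells/well and rested 4 h. Ligand or vehicle (water, ethanol or DMSO, by ligand) was added in dose-response format in quadruplicate. After 18 h, viability was read by CellTiter-Glo luminescence. Data are mean ± s.e.m., generally representative of 2 independent experiments. One-way ANOVA versus vehicle.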

[3] = target: Nuclear receptor subfamily 4 group A member 2 (Homo sapiens) (UniProt P43354); assay: Modulation of full length human Nurr1 expressed in HEK293T cells co-transfected with luciferase reporter plasmid harboring NBRE response element assessed as increase in luciferase activity incubated for 18 hrs by luciferase reporter gene assay; conditions: filed as modulator, dose 0.01-1 µM
Method in brief: (§2)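 Full-length Nurr1 plasmid, alone (2 μg) or 1 μg plus full-length RXRα (1 μg), cotransfected with 3xNBRE- or 3xNurRE-luciferase reporter (6 μg) using Lipofectamine 2000, 18 h. Cells replated at 10,000/well for 4 h. Four ligand concentrations, or vehicle (water, ethanol or DMSO), added in quadruplicate for 18 h. Luciferase read. Fold change vs vehicle, mean ± s.e.m., one-way ANOVA vs vehicle.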

PC-12 [4] = assay: Modulation of Gal4-fused VP16 expressed in PC12 cells co-transfected with UAS repoter gene assessed as increase in luciferase activity at 0.01 to 1 uM incubated for 18 hrs by luciferase reporter gene assay; conditions: Human alphaherpesvirus 2, filed as modulator, dose 0.01-1 µM
Method in brief: (§3)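 Cells in 10-cm dishes were transfected with Gal4-VP16 expression plasmid (2 μg) plus 5xUAS-luciferase reporter (2 μg) for 18 h. They were replated at 10,000 cells/well for 4 h, then given ligand or vehicle (water, ethanol or DMSO) in quadruplicate for 18 h. Luciferase was read with Britelite Plus. Fold change is versus vehicle-treated cells, with one-way ANOVA versus vehicle.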

SK-N-BE(2) [5] = assay: Cytotoxicity in human SKNBE2 cells assessed as reduction in cell viability at 0.01 to 1 uM incubated for 18 hrs by Cell Titer-Glo assay; conditions: dose 0.01-1 µM; method in brief: as §1
[6] = target: Nuclear receptor subfamily 4 group A member 2 (Homo sapiens) (UniProt P43354); assay: Modulation of full length human Nurr1 expressed in PC12 cells co-transfected with luciferase reporter plasmid harboring NurRE response element assessed as increase in luciferase activity incubated for 18 hrs by luciferase reporter gene assay; conditions: PC-12, filed as modulator, dose 0.01-1 µM
Method in brief: (§4)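 Here PC12 cells (FK-12 medium, 15% horse serum, 2.5% FBS, 37°C, 5% CO2) received full-length Nurr1 (2 μg) without RXRα, plus 3xNBRE- or 3xNurRE-luciferase reporter (6 μg), for 18 h. Cells were replated at 10,000/well for 4 h, then treated with ligand or vehicle in quadruplicate for 18 h. Luciferase luminescence was normalized to vehicle-treated cells. Results are mean ± s.e.m. (n=4) from 2 independent experiments, with one-way ANOVA against vehicle.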

[7] = target: Nuclear receptor subfamily 4 group A member 2 (Homo sapiens) (UniProt P43354); assay: Modulation of full length human Nurr1 expressed in HEK293T cells co-transfected with luciferase reporter plasmid harboring NurRE response element assessed as increase in luciferase activity incubated for 18 hrs by luciferase reporter gene assay; conditions: filed as modulator, dose 0.01-1 µM; method in brief: as §2
[8] = target: Nuclear receptor subfamily 4 group A member 2 (Homo sapiens) (UniProt P43354); assay: Modulation of full length human Nurr1 expressed in PC12 cells co-transfected with RXRalpha and luciferase reporter plasmid harboring NurRE response element assessed as increase in luciferase activity incubated for 18 hrs by luciferase reporter gene assay; conditions: PC-12, filed as modulator, dose 0.01-1 µM
Method in brief: (§5)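 PC12 cells were grown at 37°C and 5% CO2 in […] medium with 15% horse serum and 2.5% FBS. They were transfected with full-length Nurr1 (1 μg) plus full-length RXRα (1 μg) and 3xNBRE- or 3xNurRE-luciferase reporter (6 μg) for 18 h, then replated at 10,000 cells/well for 4 h. Ligand or vehicle (water, ethanol or DMSO) was added in quadruplicate for 18 h. Luminescence was read as fold change over vehicle. Results are mean ± s.e.m., n=4, from 2 independent experiments, analysed by one-way ANOVA against vehicle.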

[9] = target: Nuclear receptor subfamily 4 group A member 2 (Homo sapiens) (UniProt P43354); assay: Modulation of full length human Nurr1 expressed in HEK293T cells co-transfected with RXRalpha and luciferase reporter plasmid harboring NurRE response element assessed as increase in luciferase activity incubated for 18 hrs by luciferase reporter gene assay; conditions: filed as modulator, dose 0.01-1 µM; method in brief: as §2
[10] = target: Nuclear receptor subfamily 4 group A member 2 (Homo sapiens) (UniProt P43354); assay: Modulation of full length human Nurr1 expressed in HEK293T cells co-transfected with RXRalpha and luciferase reporter plasmid harboring NBRE response element assessed as increase in luciferase activity incubated for 18 hrs by luciferase reporter gene assay; conditions: filed as modulator, dose 0.01-1 µM; method in brief: as §2
[11] = target: Nuclear receptor subfamily 4 group A member 2 (Homo sapiens) (UniProt P43354); assay: Modulation of full length human Nurr1 expressed in SKNBE(2) cells co-transfected with luciferase reporter plasmid harboring NBRE response element assessed as increase in luciferase activity incubated for 18 hrs by luciferase reporter gene assay; conditions: SKNBE2, filed as modulator, dose 0.01-1 µM
Method in brief: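 Transfection of SK-N-BE(2)-C cells (1:1 EMEM/F12, 10% FBS, 37°C, 5% CO2) used full-length Nurr1 alone (2 μg, no RXRα) with 3xNBRE- or 3xNurRE-luciferase reporter (6 μg) for 18 h. Cells were replated at 10,000/well for 4 h, then exposed to ligand or vehicle in quadruplicate for 18 h. Luminescence was expressed as fold over vehicle, as mean ± s.e.m. (n=4) from 2 independent experiments, one-way ANOVA against vehicle.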

SKNBE2 = assay: Modulation of Gal4-fused VP16 expressed in SKNBE(2) cells co-transfected with UAS repoter gene assessed as increase in luciferase activity at 0.01 to 1 uM incubated for 18 hrs by luciferase reporter gene assay; conditions: Human alphaherpesvirus 2, filed as modulator, dose 0.01-1 µM; method in brief: as §3
HEK293T = assay: Modulation of Gal4-fused VP16 expressed in HEK293T cells co-transfected with UAS repoter gene assessed as increase in luciferase activity at 0.01 to 1 uM incubated for 18 hrs by luciferase reporter gene assay; conditions: Human alphaherpesvirus 2, filed as modulator, dose 0.01-1 µM; method in brief: as §3
[12] = target: Nuclear receptor subfamily 4 group A member 2 (Homo sapiens) (UniProt P43354); assay: Modulation of full length human Nurr1 expressed in PC12 cells co-transfected with RXRalpha and luciferase reporter plasmid harboring NBRE response element assessed as increase in luciferase activity incubated for 18 hrs by luciferase reporter gene assay; conditions: PC-12, filed as modulator, dose 0.01-1 µM; method in brief: as §5
PC-12 [13] = assay: Cytotoxicity in rat PC-12 cells assessed as reduction in cell viability at 0.01 to 1 uM incubated for 18 hrs by Cell Titer-Glo assay; conditions: pc-12, 18 h, dose 0.01-1 µM; method in brief: as §1
[14] = target: Nuclear receptor subfamily 4 group A member 2 (Homo sapiens) (UniProt P43354); assay: Modulation of full length human Nurr1 expressed in SKNBE(2) cells co-transfected with luciferase reporter plasmid harboring NurRE response element assessed as increase in luciferase activity incubated for 18 hrs by luciferase reporter gene assay; conditions: SKNBE2, filed as modulator, dose 0.01-1 µM
[15] = target: Nuclear receptor subfamily 4 group A member 2 (Homo sapiens) (UniProt P43354); assay: Modulation of full length human Nurr1 expressed in PC12 cells co-transfected with luciferase reporter plasmid harboring NBRE response element assessed as increase in luciferase activity incubated for 18 hrs by luciferase reporter gene assay; conditions: PC-12, filed as modulator, dose 0.01-1 µM; method in brief: as §4
PC-12 [16] = assay: Cytotoxicity in rat PC-12 cells assessed as reduction in cell viability at 0.5 to 5 uM incubated for 18 hrs by Cell Titer-Glo assay; conditions: pc-12, 18 h, dose 0.5-5 µM; method in brief: as §1
SK-N-BE(2) [17] = assay: Cytotoxicity in human SKNBE2 cells assessed as reduction in cell viability at 0.5 to 5 uM incubated for 18 hrs by Cell Titer-Glo assay; conditions: dose 0.5-5 µM; method in brief: as §1
HEK-293T [18] = assay: Cytotoxicity in human HEK293T cells assessed as reduction in cell viability at 0.5 to 5 uM incubated for 18 hrs by Cell Titer-Glo assay; conditions: dose 0.5-5 µM; method in brief: as §1

Chain of Nuclear receptor subfamily 4 group A member 2 (Homo sapiens) (P43354 whole entry): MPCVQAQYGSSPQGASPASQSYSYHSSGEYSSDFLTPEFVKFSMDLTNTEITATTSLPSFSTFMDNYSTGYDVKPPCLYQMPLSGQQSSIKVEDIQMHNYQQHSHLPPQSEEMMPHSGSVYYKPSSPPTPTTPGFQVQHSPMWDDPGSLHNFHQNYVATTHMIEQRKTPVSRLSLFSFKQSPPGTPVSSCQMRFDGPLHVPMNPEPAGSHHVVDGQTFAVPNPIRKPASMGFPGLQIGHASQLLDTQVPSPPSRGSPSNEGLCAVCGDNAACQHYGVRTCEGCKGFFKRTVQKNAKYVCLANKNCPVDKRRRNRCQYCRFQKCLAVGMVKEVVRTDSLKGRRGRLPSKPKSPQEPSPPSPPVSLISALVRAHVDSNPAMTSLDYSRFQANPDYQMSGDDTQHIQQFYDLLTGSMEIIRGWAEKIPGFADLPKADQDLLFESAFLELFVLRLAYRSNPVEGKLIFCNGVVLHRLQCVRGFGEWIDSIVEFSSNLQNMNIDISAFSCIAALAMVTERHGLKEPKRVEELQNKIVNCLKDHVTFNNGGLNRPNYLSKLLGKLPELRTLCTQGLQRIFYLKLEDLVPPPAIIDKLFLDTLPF

Activity [1]	Activity [3]	Activity [6]	Activity [7]	Activity [8]	Activity [9]	Activity [10]	Activity [11]	Activity [12]	Activity [14]	Activity [15]	Compound	Activity (HEK-293T [2])	Activity (PC-12 [4])	Activity (SK-N-BE(2) [5])	Activity (SKNBE2)	Activity (HEK293T)	Activity (PC-12 [13])	Activity (PC-12 [16])	Activity (SK-N-BE(2) [17])	Activity (HEK-293T [18])
Dose-Dependent Effect	Dose-Dependent Effect	Dose-Dependent Effect	Dose-Dependent Effect	Dose-Dependent Effect	Dose-Dependent Effect	Dose-Dependent Effect	Dose-Dependent Effect	Dose-Dependent Effect	Dose-Dependent Effect	Dose-Dependent Effect	O=C(Nc1ccccc1)c1cn2cc(-c3ccccn3)ccc2n1	Non-Toxic	Active	Non-Toxic	Active	Active	Non-Toxic	–	–	–
–	–	–	–	–	–	–	–	–	–	–	O=C(O)c1ccc2nc(-c3ccc(F)cc3)[nH]c2c1	–	–	–	–	–	–	Non-Toxic	Non-Toxic	Non-Toxic

Source: ChEMBL document CHEMBL5030505, “Assessment of NR4A Ligands That Directly Bind and Modulate the Orphan Nuclear Receptor Nurr1” (J Med Chem, 2020)
